Measurements published in ChEMBL document CHEMBL1287802, “Convergent synthesis of fluorescence-labeled probes of Annonaceous acetogenins and visualization of their cell distribution” (Bioorg Med Chem, 2010).
Calls of active or inactive are those of the source. No cut-off for these calls is given here.

Key:
ACHN = experiment: Growth inhibition of human ACHN cells after 48 hrs by sulforhodamine B assay; format: functional
How it was run: (§1)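 Tested in the JFCR39 panel of 39 human cancer cell lines. Cells were exposed to compound for 48 h, and growth was measured as the change in total cellular protein by sulforhodamine B colorimetry. GI50 (molar concentration for 50% growth inhibition) was calculated by a previously reported method. Fingerprints were plotted as log differences of each line's GI50 from the panel mean.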

NCI-H23 = experiment: Growth inhibition of human NCI-H23 cells after 48 hrs by sulforhodamine B assay; format: functional; settings: NCI-H23, 48 h; how it was run: as §1
SF-539 = experiment: Growth inhibition of human SF539 cells after 48 hrs by sulforhodamine B assay; format: functional; settings: SF-539, 48 h; how it was run: as §1
[1] = biological target: ABC-type oligopeptide transporter ABCB9 (Homo sapiens) (UniProt Q9NP78); experiment: Effect on human GFP-tagged TAPL-mediated cellular uptake expressed in CHO-K1 cells assessed as localization to lysosome at 10 uM after 5 hrs by confocal laser scanning microscopic analysis
OVCAR-3 = experiment: Growth inhibition of human OVCAR-3 cells after 48 hrs by sulforhodamine B assay; format: functional; settings: OVCAR-3, 48 h; how it was run: as §1
[2] = Growth inhibition of human RXF631L cells after 48 hrs by sulforhodamine B assay; format: functional; settings: RXF 631, 48 h; how it was run: as §1
[3] = Growth inhibition of human BSY1 cells after 48 hrs by sulforhodamine B assay; format: functional; settings: BSY-1, 48 h; how it was run: as §1
NCI-H460 = experiment: Growth inhibition of human NCI-H460 cells after 48 hrs by sulforhodamine B assay; format: functional; settings: NCI-H460, 48 h; how it was run: as §1
SNB-75 = experiment: Growth inhibition of human SNB75 cells after 48 hrs by sulforhodamine B assay; format: functional; settings: SNB-75, 48 h; how it was run: as §1
PC-3 = experiment: Growth inhibition of human PC3 cells after 48 hrs by sulforhodamine B assay; format: functional; settings: PC-3, 48 h; how it was run: as §1
[4] = biological target: ABC-type oligopeptide transporter ABCB9 (Homo sapiens) (UniProt Q9NP78); experiment: Effect on human GFP-tagged TAPL-mediated cellular uptake expressed in CHO-K1 cells assessed as localization to endoplasmic reticulum at 10 uM after 5 hrs using ER-Tracker red staining by confocal laser scanning microscopic analysis; format: cell-based
How it was run: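 CHO-K1 cells were cultured two days at 37 °C in Ham's F12 with 7% fetal calf serum. They were loaded with 10 µM dansyl probe in medium for 5 h, washed five times, then stained with ER-Tracker Red. Live confocal imaging used 405 nm excitation for dansyl and 559 nm for the tracker, with overlap of signals assessed. Samples were run in duplicate.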

SK-OV-3 = experiment: Growth inhibition of human SKOV3 cells after 48 hrs by sulforhodamine B assay; format: functional; settings: SK-OV-3, 48 h; how it was run: as §1
MKN-7 = experiment: Growth inhibition of human MKN7 cells after 48 hrs by sulforhodamine B assay; format: functional; settings: MKN-7, 48 h; how it was run: as §1
OVCAR-4 = experiment: Growth inhibition of human OVCAR4 cells after 48 hrs by sulforhodamine B assay; format: functional; settings: OVCAR-4, 48 h; how it was run: as §1
NCI-H522 = experiment: Growth inhibition of human NCI-H522 cells after 48 hrs by sulforhodamine B assay; format: functional; settings: NCI-H522, 48 h; how it was run: as §1
HCT-15 = experiment: Growth inhibition of human HCT15 cells after 48 hrs by sulforhodamine B assay; format: functional; settings: HCT-15, 48 h; how it was run: as §1
MKN-45 = experiment: Growth inhibition of human MKN45 cells after 48 hrs by sulforhodamine B assay; format: functional; settings: MKN-45, 48 h; how it was run: as §1
DU-145 = experiment: Growth inhibition of human DU145 cells after 48 hrs by sulforhodamine B assay; format: functional; settings: DU-145, 48 h, read-out: pGI50 (converted); how it was run: as §1
NCI-H226 = experiment: Growth inhibition of human NCI-H226 cells after 48 hrs by sulforhodamine B assay; format: functional; settings: NCI-H226, 48 h; how it was run: as §1
MCF7 = experiment: Growth inhibition of human MCF7 cells after 48 hrs by sulforhodamine B assay; format: functional; settings: MCF7, 48 h; how it was run: as §1
DMS-273 = experiment: Growth inhibition of human DMS273 cells after 48 hrs by sulforhodamine B assay; format: functional; settings: DMS-273, 48 h; how it was run: as §1
St-4 = experiment: Growth inhibition of human St-4 cells after 48 hrs by sulforhodamine B assay; format: functional; settings: St-4, 48 h; how it was run: as §1
MKN-28 = experiment: Growth inhibition of human MKN28 cells after 48 hrs by sulforhodamine B assay; format: functional; settings: MKN-28, 48 h; how it was run: as §1
HCC 2998 = experiment: Growth inhibition of human HCC2998 cells after 48 hrs by sulforhodamine B assay; format: functional; settings: HCC 2998, 48 h, read-out: pGI50 (converted); how it was run: as §1
U-251 = experiment: Growth inhibition of human U251 cells after 48 hrs by sulforhodamine B assay; format: functional; settings: U-251, 48 h; how it was run: as §1
[5] = Growth inhibition of human HBC5 cells after 48 hrs by sulforhodamine B assay; format: functional; settings: HBC5, 48 h; how it was run: as §1
OVCAR-5 = experiment: Growth inhibition of human OVCAR5 cells after 48 hrs by sulforhodamine B assay; format: functional; settings: OVCAR-5, 48 h; how it was run: as §1
HCT-116 = experiment: Growth inhibition of human HCT116 cells after 48 hrs by sulforhodamine B assay; format: functional; settings: HCT-116, 48 h; how it was run: as §1
A549 = experiment: Growth inhibition of human A549 cells after 48 hrs by sulforhodamine B assay; format: functional; settings: A549, 48 h; how it was run: as §1
[6] = Cytotoxicity against CHOK1 cells at 10 uM after 24 hrs; format: cell-based, Cricetulus griseus; settings: chinese hamster, cho-k1, 24 h
How it was run: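 CHO-K1 cells were grown two days at 37 °C in Ham's F12 with 7% fetal calf serum in glass-bottomed dishes. They were exposed to 10 µM probe for 5 h, washed, and imaged. Dishes were then incubated a further 24 h. Toxicity was judged by microscopic inspection for desquamated or suspended cells.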

[7] = Growth inhibition of human HBC4 cells after 48 hrs by sulforhodamine B assay; format: functional; settings: HBC4, 48 h; how it was run: as §1
[8] = Growth inhibition of human MDA-MB-23 cells after 48 hrs by sulforhodamine B assay; format: functional; settings: MDA-MB-23, 48 h, read-out: pGI50 (converted); how it was run: as §1
OVCAR-8 = experiment: Growth inhibition of human OVCAR8 cells after 48 hrs by sulforhodamine B assay; format: functional; settings: OVCAR-8, 48 h; how it was run: as §1
HT-29 = experiment: Growth inhibition of human HT-29 cells after 48 hrs by sulforhodamine B assay; format: functional; settings: HT-29, 48 h; how it was run: as §1
SF-268 = experiment: Growth inhibition of human SF268 cells after 48 hrs by sulforhodamine B assay; format: functional; settings: SF-268, 48 h; how it was run: as §1
DMS-114 = experiment: Growth inhibition of human DMS114 cells after 48 hrs by sulforhodamine B assay; format: functional; settings: DMS-114, 48 h; how it was run: as §1
LOX IMVI = experiment: Growth inhibition of human LOXIMVI cells after 48 hrs by sulforhodamine B assay; format: functional; how it was run: as §1
[9] = Growth inhibition of human MKN1 cells after 48 hrs by sulforhodamine B assay; format: functional; settings: MKN-1, 48 h; how it was run: as §1
KM12 = experiment: Growth inhibition of human KM12 cells after 48 hrs by sulforhodamine B assay; format: functional; settings: KM12, 48 h; how it was run: as §1
SNB-78 = experiment: Growth inhibition of human SNB78 cells after 48 hrs by sulforhodamine B assay; format: functional; settings: SNB-78, 48 h; how it was run: as §1
SF-295 = experiment: Growth inhibition of human SF295 cells after 48 hrs by sulforhodamine B assay; format: functional; settings: SF-295, 48 h; how it was run: as §1
MKN-74 = experiment: Growth inhibition of human MKN74 cells after 48 hrs by sulforhodamine B assay; format: functional; settings: MKN-74, 48 h; how it was run: as §1

Chain of ABC-type oligopeptide transporter ABCB9 (Homo sapiens) (Q9NP78 whole entry): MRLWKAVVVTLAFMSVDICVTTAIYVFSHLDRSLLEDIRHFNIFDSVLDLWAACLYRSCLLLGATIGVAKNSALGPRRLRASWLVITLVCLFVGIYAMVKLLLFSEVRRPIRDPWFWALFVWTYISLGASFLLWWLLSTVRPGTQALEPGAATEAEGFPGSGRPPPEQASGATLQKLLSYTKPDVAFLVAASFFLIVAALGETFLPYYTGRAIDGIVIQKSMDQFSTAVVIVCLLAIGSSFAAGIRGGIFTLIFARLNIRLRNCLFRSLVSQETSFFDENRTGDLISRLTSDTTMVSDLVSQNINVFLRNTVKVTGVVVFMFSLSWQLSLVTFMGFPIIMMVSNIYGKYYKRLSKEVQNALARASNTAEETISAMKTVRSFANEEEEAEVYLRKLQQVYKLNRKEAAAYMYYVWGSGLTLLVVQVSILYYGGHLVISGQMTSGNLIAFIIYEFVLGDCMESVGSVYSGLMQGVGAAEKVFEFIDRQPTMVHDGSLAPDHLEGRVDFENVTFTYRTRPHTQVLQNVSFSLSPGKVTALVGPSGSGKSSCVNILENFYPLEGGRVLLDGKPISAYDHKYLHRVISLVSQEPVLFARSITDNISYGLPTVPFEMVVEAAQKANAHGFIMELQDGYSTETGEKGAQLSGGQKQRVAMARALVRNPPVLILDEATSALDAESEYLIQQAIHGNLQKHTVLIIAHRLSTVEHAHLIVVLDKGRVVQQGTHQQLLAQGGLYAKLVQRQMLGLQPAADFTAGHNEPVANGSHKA

Compound: C[C@H]1C=C(CCCCCCCCCCCC[C@@H](O)[C@H]2CC[C@H]([C@H](O)CCCCCCCCCNS(=O)(=O)c3cccc4c(N(C)C)cccc34)O2)C(=O)O1
- GI50 (ACHN): > 100 µM
- GI50 (NCI-H23): 3.47 µM
- GI50 (SF-539): > 100 µM
- Activity [1]: inactive
- GI50 (OVCAR-3): > 100 µM
- GI50 [2]: > 100 µM
- GI50 [3]: > 100 µM
- GI50 (NCI-H460): > 100 µM
- GI50 (SNB-75): > 100 µM
- GI50 (PC-3): 81.3 µM
- Activity [4]: Active
- GI50 (SK-OV-3): > 100 µM
- GI50 (MKN-7): 0.0398 µM
- GI50 (OVCAR-4): > 100 µM
- GI50 (NCI-H522): 4.9 µM
- GI50 (HCT-15): > 100 µM
- GI50 (MKN-45): > 100 µM
- GI50 (DU-145): > 100 µM
- GI50 (NCI-H226): 29.5 µM
- GI50 (MCF7): 6.03 µM
- GI50 (DMS-273): > 100 µM
- GI50 (St-4): > 100 µM
- GI50 (MKN-28): 0.0692 µM
- GI50 (HCC 2998): > 100 µM
- GI50 (U-251): > 100 µM
- GI50 [5]: > 100 µM
- GI50 (OVCAR-5): > 100 µM
- GI50 (HCT-116): 8.91 µM
- GI50 (A549): > 100 µM
- Activity [6]: Non-toxic
- GI50 [7]: > 100 µM
- GI50 [8]: > 100 µM
- GI50 (OVCAR-8): > 100 µM
- GI50 (HT-29): > 100 µM
- GI50 (SF-268): > 100 µM
- GI50 (DMS-114): 0.0234 µM
- GI50 (LOX IMVI): > 100 µM
- GI50 [9]: > 100 µM
- GI50 (KM12): > 100 µM
- GI50 (SNB-78): > 100 µM
- GI50 (SF-295): 0.513 µM
- GI50 (MKN-74): 1.55 µM

Compound: C[C@H]1C=C(CCCCCCCCCCCC[C@@H](O)[C@H]2CC[C@H]([C@H](O)CCCCCCCCCNc3ccc([N+](=O)[O-])c4nonc34)O2)C(=O)O1
- GI50 (ACHN): 33.9 µM
- GI50 (NCI-H23): 18.6 µM
- GI50 (SF-539): 33.9 µM
- GI50 (OVCAR-3): 38.9 µM
- GI50 [2]: 67.6 µM
- GI50 [3]: 33.1 µM
- GI50 (NCI-H460): 51.3 µM
- GI50 (SNB-75): 51.3 µM
- GI50 (PC-3): 29.5 µM
- GI50 (SK-OV-3): 81.3 µM
- GI50 (MKN-7): 0.0525 µM
- GI50 (OVCAR-4): 60.3 µM
- GI50 (NCI-H522): 8.13 µM
- GI50 (HCT-15): 72.4 µM
- GI50 (MKN-45): 43.7 µM
- GI50 (DU-145): > 100 µM
- GI50 (NCI-H226): 22.9 µM
- GI50 (MCF7): 16.2 µM
- GI50 (DMS-273): 19.1 µM
- GI50 (St-4): 33.1 µM
- GI50 (MKN-28): 0.01 µM
- GI50 (HCC 2998): > 100 µM
- GI50 (U-251): 75.9 µM
- GI50 [5]: 21.9 µM
- GI50 (OVCAR-5): 38.9 µM
- GI50 (HCT-116): 15.8 µM
- GI50 (A549): 26.3 µM
- GI50 [7]: 64.6 µM
- GI50 [8]: > 100 µM
- GI50 (OVCAR-8): 69.2 µM
- GI50 (HT-29): 69.2 µM
- GI50 (SF-268): 89.1 µM
- GI50 (DMS-114): 0.01 µM
- GI50 (LOX IMVI): 10.7 µM
- GI50 [9]: 21.4 µM
- GI50 (KM12): 36.3 µM
- GI50 (SNB-78): 97.7 µM
- GI50 (SF-295): 7.24 µM
- GI50 (MKN-74): 0.191 µM
